Data: PMC11447725 (ACS Omega, 2024)
“And” between values parts separate entries of the source, which are not always exact repeats. Equal values may be shown once. Read-outs that look alike come from different tables or passages of the source. Each block holds one molecule with its values, some of them ahead of it.

Tests used:
[1] = Stock solution stability at −30 ± 10 °C; type: physicochemical; conditions: for observed conc. after storage: stock solution in methanol, 22 days; for observed conc. after storage / accuracy after storage: n = 3; for time stable in stock solution / accuracy after storage: stock solution; for accuracy after storage: 22 days (text: 20 days), vs fresh
Method in brief: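 HHC and IS methanol stocks were diluted in methanol to 375 and 110 ng/mL (n = 3) and stored at −30 ± 10 °C for 22 days. Peak responses by LC-MS/MS were compared with freshly prepared stocks, and results were checked against nominal values (precision within 15%, accuracy within ±15%).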

[2] = mice, cited from earlier work
[3] = rats, cited from earlier work
[4] = oral administration, rats; cited from earlier work
[5] = Pharmacokinetics of HHC in plasma after single oral administration in mice; type: in vivo; conditions: 40 mg/kg
Method in brief: (§1)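 Male mice (18–22 g, acclimatised 1 week) received a single 40 mg/kg dose, IP or by oral gavage, in 0.1% DMSO diluted in 1% hydroxyethyl cellulose (10 μL/g). Four mice per time point (predose, 5–30 min, 1, 2, 4, 8, 24 h) were bled from the left ventricle under anaesthesia into EDTA. Plasma underwent MTBE extraction with butylparaben IS, then negative-ESI LC-MS/MS MRM. Noncompartmental analysis.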

[6] = Pharmacokinetics of HHC in plasma after single IP administration in mice; type: in vivo; conditions: 40 mg/kg
Method in brief: as §1

[7] = Tissue distribution of HHC; type: in vivo, mice; conditions: male, mouse, ip, 40 mg/kg
Method in brief: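 Mice were dosed 40 mg/kg IP in 0.1% DMSO/1% hydroxyethyl cellulose, and liver, kidney and brain were removed at the plasma sampling times (n = 4; brain n = 3). Tissues were homogenised 1:10 (w/w) in PBS. Brain was extracted like plasma; kidney and liver received acetone precipitation before MTBE extraction with butylparaben IS. Negative-ESI LC-MS/MS MRM, calibrated at 5–500 ng/mL. Noncompartmental parameters.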

[8] = Long-term stability of HHC in mice plasma at −30 ± 10 °C; type: in vitro ADME; conditions: 20 days; for accuracy after storage / observed conc. after storage: n = 3
Method in brief: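 Blank mouse plasma was spiked at 15 and 375 ng/mL (n = 3) and kept at −30 ± 10 °C for 20 days. Samples were then extracted with MTBE using butylparaben IS and quantified by LC-MS/MS against daily calibration curves. Results were compared with nominal values; acceptance was precision within 15% and accuracy within ±15%.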

[9] = pH 7.4; cited from earlier work
[10] = after intravenous curcumin 20 mg/kg

time stable in stock solution [1]: at least 22 days
observed conc. after storage ([1]; nominal 110.10 ng/mL): 112.08 ± 0.90 ng/mL
accuracy after storage [1]: 101.80%
Structure (SMILES): CCCCOC(=O)c1ccc(O)cc1 [IS, butylparaben, reference compound]

Structure (SMILES): COc1cc(CCC(=O)CC(=O)CCc2ccc(O)c(OC)c2)ccc1O [tetrahydrocurcumin]
AUC0–∞ [2, 10]: 12.0 ± 4.0 mg·min/L
detection in liver [2, 10]: detectable

Structure (SMILES): COc1cc(/C=C/C(=O)CC(=O)/C=C/c2ccc(O)c(OC)c2)ccc1O [curcumin]
elimination half-life (T1/2,β) ([3]; intravenous 10 mg/kg): 0.742 ± 0.125 h
Tmax ([3]; oral 500 mg/kg): 0.695 ± 0.09 h
elimination half-life (T1/2,β) ([3]; oral 500 mg/kg): 0.468 ± 0.0933 h
oral bioavailability [3]: approximately 1%
AUC0–∞ [2, 10]: 107.0 ± 18.3 mg·min/L
T1/2,z ([2]; intravenous curcumin 20 mg/kg, plasma): 0.538 ± 0.18 h
half-life [4]: 0.545 h

Structure (SMILES): COc1cc(/C=C/C(=O)CC(=O)CCc2ccc(O)c(OC)c2)ccc1O [dihydrocurcumin]
AUC0–∞ [2, 10]: 6.0 ± 1.2 mg·min/L
detection in kidneys [2, 10]: present

AUC(0-inf) ([5]; male, mouse, po): 142 ng·h/mL
AUC(0-t) ([5]; male, mouse, po): 127 ng·h/mL
Cmax ([5]; male, mouse, po): 194 ± 43.5 ng/mL
MRT inf ([5]; male, mouse, po): 2.58 h
MRT last ([5]; male, mouse, po): 1.61 h
half-life ([5]; male, mouse, po, T1/2, oral 40 mg/kg, mice, n = 4): ~2.17 h
Tmax ([5]; male, mouse, po, Tmax, oral 40 mg/kg, mice, n = 4): ~0.25 h
half-life ([5]; male, mouse, po, half-life, oral 40 mg/kg, mice): ~2.17 h
percent relative bioavailability (AUC0–t oral / AUC0–t IP) ([5]; oral vs IP, mice): 12.28%
Cmax after IP relative to oral administration ([6]; mice, IP vs oral): 47.90 times and 47.9 times
Cmax ([6]; male, mouse, ip): 9300 ± 4290 ng/mL
MRT inf ([6]; male, mouse, ip): 0.875 h
MRT last ([6]; male, mouse, ip): 0.708 h
half-life ([6]; male, mouse, ip, T1/2, IP 40 mg/kg, mice, n = 4): ~1.52 h
Tmax ([6]; male, mouse, ip, Tmax, IP 40 mg/kg, mice, n = 4): ~5 min
half-life ([6]; male, mouse, ip, half-life, IP 40 mg/kg, mice): ~1.52 h
AUC(0-inf) ([7]; brain): 21.1 ng·h/mL
AUC(0-t) ([7]; brain): 18.7 ng·h/mL
Cmax ([7]; brain): 120 ± 54.1 ng/mL
MRT inf ([7]; brain): 2.04 h
MRT last ([7]; brain): 1.05 h
Tmax ([7]; brain): 5 min
half-life ([7]; brain): 1.77 ± 0.98 h
Cmax ([7]; kidney): 1700 ± 897 ng/mL
MRT inf ([7]; kidney): 1.94 h
MRT last ([7]; kidney): 1.6 h
Tmax ([7]; kidney): 6.3 min
half-life ([7]; kidney): 1.7 ± 0.623 h
MRT inf ([7]; liver): 2.67 h
MRT last ([7]; liver): 2.6 h
Tmax ([7]; liver): 5 min
half-life ([7]; liver): 1.74 ± 0.43 h
time stable in stock solution [1]: at least 22 days
observed conc. after storage ([1]; nominal 375.00 ng/mL): 398.08 ± 1.45 ng/mL
accuracy after storage [1]: 106.15%
stability in plasma samples [8]: stable
accuracy after storage ([8]; HQC nominal 375.00 ng/mL): 94.81%
observed conc. after storage ([8]; HQC nominal 375.00 ng/mL): 355.53 ± 34.51 ng/mL
accuracy after storage ([8]; LQC nominal 15.00 ng/mL): 90.27%
observed conc. after storage ([8]; LQC nominal 15.00 ng/mL): 13.54 ± 1.03 ng/mL
Structure (SMILES): COc1cc(CCC(=O)CC(O)CCc2ccc(O)c(OC)c2)ccc1O (stereo not shown) [HHC, hexahydrocurcumin]
stability compared with curcumin [9]: superior stability to curcumin
